An excerpt weighted towards active compounds, which were near 4% of everything screened.
SIRT5 block: SIRT5 desuccinylase inhibitors, primary screen, biochemical, fluorescence imaging, single point, set 5 | Purified SirT5, succinyl-peptide AMC, trypsin-coupled fluorescence | hit rate 1.1% among 330,000 | inhibition, % at 15 µM | AID 652115, 2013 | NAD-dependent protein deacylase sirtuin-5, mitochondrial (Homo sapiens), Q9NXA8; in the data active = inhibition above about 15%
Target sequence (Q9NXA8 whole entry, looked up): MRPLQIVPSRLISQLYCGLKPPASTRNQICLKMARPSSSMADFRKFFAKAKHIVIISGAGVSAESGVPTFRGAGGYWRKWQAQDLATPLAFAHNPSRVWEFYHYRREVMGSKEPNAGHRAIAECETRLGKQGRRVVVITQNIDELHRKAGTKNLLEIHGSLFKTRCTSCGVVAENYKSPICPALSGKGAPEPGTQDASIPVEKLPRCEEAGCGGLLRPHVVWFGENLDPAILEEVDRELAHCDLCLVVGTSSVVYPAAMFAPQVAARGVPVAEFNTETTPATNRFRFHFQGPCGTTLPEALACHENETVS
E-selectin induc: E-selectin induction in HUVECs, primary screen, imaging, HUVEC, immunofluorescence imaging, single point | hit rate 0.37% among 260,000 | activation, % at 7.58 µM | P16581 | AID 686992, 2013 | normalized: neutral wells 0, TNF-alpha wells 100;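 active = mean E-selectin-positive cell signal at least 10% of the positive control, reached in at least 60% of replicates, without over 20% cell loss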
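assay system = HUVEC, human umbilical vein endothelial cells | input = 3,000 HUVEC seeded per well | medium = EGM-2 growth medium on 0.1% gelatin-coated wells | dosing = one compound dose added by pin transfer | signal = immunofluorescence imaging | read-out basis = % PE-positive cells | control set = TNF-alpha, DMSO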
FGF22 binding: binders of human FGF22 protein, primary screen, FGF22 synaptogenesis inhibitor project, biophysical, thermal shift, single point | Fibroblast growth factor 22 (Homo sapiens), Q9HCT0 | hit rate 1.5% among 340,000 | AID 651658, 2012 | activity (Tm shift, normalised), % at 9.99 µM | recombinant FGF22 thermal shift, SYPRO orange fluorescence; percent of sucrose octasulfate shift, DMSO zero;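 active = mean Tm shift, scaled 0 neutral to 100 positive control, at about 1.3% or above, every replicate too, limit read from the data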
Target sequence (Q9HCT0 whole entry, looked up): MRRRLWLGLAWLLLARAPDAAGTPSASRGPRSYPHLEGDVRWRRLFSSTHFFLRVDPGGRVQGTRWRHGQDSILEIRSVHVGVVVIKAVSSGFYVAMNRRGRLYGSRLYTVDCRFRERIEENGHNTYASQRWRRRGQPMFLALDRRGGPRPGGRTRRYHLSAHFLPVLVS
rRNA inh HTS: reduced GFP signal of wild-type E. coli, primary screen, bacterial rRNA inhibitor project, GFP/RFP fluorescence, OD600, single point. GFP signal change (wild-type ribosome), % (no concentration beside the values). E. coli WT GFP vs humanized-ribosome RFP mutants, 24 h; active compounds read low; DMSO median 0, no signal -100. hit rate 1.6% among 350,000;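 active = significant combined selectivity score with lowered wild-type GFP, culture density cut under 30%, mutant RFP and density less affected; inactive = any of these conditions unmet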
FN deposit inh: inhibitors of fibronectin matrix deposition, primary screen, AH1F cells, Alexa488-fibronectin fluorescence, plate reader; AH1F fibroblasts, overnight; inhibition, % at 12.6 µM; hit rate 0.086% among 350,000;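 active = mean inhibition across replicates of 30% or more, regardless of how many single replicates reach that level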
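Measured by – fluorescence 485/525 nm · System – AH1F fibroblast monolayer, labelled fibronectin deposition · Amount – 10000 cells per well · Buffer or medium – serum-reduced DMEM (2% serum) · Doses – single dose, pinned · Also added – fluorescent fibronectin at 24 nM final · Schedule – 1 h cell attachment, overnight exposure to compound and label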
C2C12 statin: suppressors of statin myotoxicity in C2C12 myotubes, primary screen, cell-based, single point, plate reader | C2C12 myotubes + simvastatin, ATP luminescence, 48 h; scaled: DMSO 0, geranylgeraniol control 100 | rescue of ATP level, % at 7.49 µM | hit rate 0.78% among 330,000 | AID 602340, 2012;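 active = mean ATP rescue above about 67%, or every replicate alone reaching that limit, limit read from the data, passing the limit was not always enough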;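 also: myotubes were challenged with 10 µM simvastatin during compound exposure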
Numbers stand for hits; - = inactive; . = not tested or not shown; ! = not active in a repeat.

SMILES	SIRT5 block	E-selectin induc	FGF22 binding	rRNA inh HTS	FN deposit inh	C2C12 statin
COc1ccc(NC(=O)N(C)C[C@@H]2Oc3c(NC(=O)CCCCCC(=O)Nc4ccccc4N)cccc3C(=O)N([C@@H](C)CO)C[C@H]2C)cc1	-	-	-	-	-	.
Brc1ccc(-c2csc(N/N=C/c3ccco3)n2)cc1	-	.	-	-38.5	-	-
C[C@H](CO)N1C[C@H](C)[C@H](CN(C)C(=O)Cc2ccccc2)OCCCC[C@H](C)Oc2ccc(NC(=O)Nc3ccc(C(F)(F)F)cc3)cc2C1=O	-	-	-	-	.	97.1
CCC(=O)OCCNc1cc(Sc2nc3ccccc3s2)c2nonc2c1[N+](=O)[O-]	.	.	.	.	.	102
CCOC(=O)C1(CCSC)NC(c2ccco2)C2C(=O)N(CC)C(=O)C21 (centres undefined)	.	.	.	.	-	104
C=CCc1ccccc1OCCCCN1CCCC1	.	.	.	.	.	80
O=C(NNc1nc(N2CCOCC2)nc(N2CCOCC2)n1)Nc1ccc(Cl)cc1	15.1	-	-	-	-	.
CO[C@H]1CN(C)C(=O)c2cc(NC(=O)c3cc(C)on3)ccc2OC[C@H](C)N(CC2CC2)C[C@H]1C	-	-	-	-	-	-
C[C@@H]1CN([C@@H](C)CO)C(=O)c2cccc(NC(=O)CCCCCC(=O)Nc3ccccc3N)c2O[C@@H]1CN(C)C(=O)Nc1ccc(C(F)(F)F)cc1	-	.	-	-	.	.
O=C1CCCc2nc(N3CCN(c4ccccc4)CC3)ncc21	.	.	.	.	.	-
COc1cccc(NC(=O)CN(C)C(=O)Cn2[nH]c(=O)c3ccccc3c2=O)c1	-	-	.	-	-	-
COc1ccc(OCCCCN(C)Cc2ccccc2)cc1	-	.	.	-	-	-
COc1ccc(CN2CCN(CC=C(C)C)C(CCO)C2)cc1Cn1cccn1 (centres undefined)	-	.	43.6	-	-	.
CCCCCCN1C[C@H](O)[C@@H](n2cc(C3CC3)nn2)C[C@@H]1c1ccccc1	-	.	-	-16	-	-
O=c1cnnc(N/N=C/c2c[nH]c3ccccc23)[nH]1	-	-	43	-	-	-
O=C(C1=C(Nc2ccccc2)c2ccccc2S(=O)(=O)N1)c1ccccc1	-	.	-	-19	-	.
O=S(=O)(NN=C1CCCCC1)c1ccccc1	-	-	-	-	-	115
CCn1c(O)c(N=NC(=O)c2cccnc2)c2cc(Br)ccc21	-	.	-	-	-	.
Cc1c(C(=O)NCc2ccco2)oc2ccc(Br)cc12	-	-	-	-	-	-
COc1ccc(CN2CCN(CCc3ccccc3)C(CCO)C2)cc1Cn1cncn1 (centres undefined)	-	.	43.9	-	-	-
c1ccc(OCCSc2nnc3sc4ccccc4n23)cc1	-	.	-	-41.0	.	-
CN(C)C(=O)c1cccc(-c2ccc([C@H]3[C@@H](CO)N4CCCCN(S(C)(=O)=O)C[C@@H]34)cc2)c1	40.8	-	-	-	.	-
O=C(COC(=O)c1cccnc1Cl)c1ccccc1	-	.	-	-	.	-
COc1ccc(-c2ccc(SCC(=O)Nc3cccc(C(C)=O)c3)nn2)cc1OC	-	-	43.0	-	-	-
CN(C(=O)CSc1nc2c(c(=O)[nH]1)CCCC2)C1CCCCC1	-	.	-	-15	.	-
SMILES	SIRT5 block	E-selectin induc	FGF22 binding	rRNA inh HTS	FN deposit inh	C2C12 statin
Cc1ccc(S(=O)(=O)N2CCN(Cc3cccc(F)c3)CC2)cc1	-	-	-	-28	-	-
Cc1ccnc(N2CCC(C(=O)NNC(=O)c3ccccc3)CC2)n1	-	.	-	-	.	-
O=C(Cc1ccccc1)N[C@@H]1C=C[C@H](CC(=O)N2CCCCC2)O[C@H]1CO	-	-	-	-	-	-
CCO/C=C1/C(=O)N(Cc2ccccc2)C(=O)c2ccccc21	26	-	-	-	-	.
O=C(C[C@H]1CC[C@@H](NC(=O)C2CCOCC2)[C@@H](CO)O1)Nc1nccs1	-	-	-	-	-	-
O=C(NC(=S)Nc1ccc(Cl)cc1)c1cncc(Br)c1	.	-	-	-	-	.
CNC(=O)C[C@@H]1CC[C@H]2[C@H](COc3ccc(NC(=O)Nc4ccccc4)cc3C(=O)N2C)O1	-	-	-	-	-	-
CCc1ccc(NC(=O)CSc2ccc(-c3ccco3)nn2)cc1	-	-	43.1	.	-	.
CC(C)Cc1nc2ccccc2n1CCc1ccccc1	-	.	43.4	.	-	.
CCC(=O)N1CC[C@@H]2[C@@H](CO)Nc3ccc(-c4ccc(OC)cc4)cc3[C@@H]21	.	-	-	-	-	-
Cc1cc(C)n(CC(=O)O)n1	.	-	.	.	-	.
Cn1c2ccccc2c2cc(/C=N/NC(=O)c3cc(O)ccc3O)ccc21	-	-	-	-	.	-
C[C@H]1CN([C@@H](C)CO)C(=O)c2cccc(NS(=O)(=O)c3ccc(Cl)cc3)c2O[C@H]1CN(C)CC1CC1	-	-	-	-	.	-
CN(C)C(=O)c1cccc(-c2cccc(-c3nc(C(=O)N4CCOCC4)cc4c3[C@H](CCO)N([S@@](=O)C(C)(C)C)C4)c2)c1	-	-	-	-	-	-
COCC(=O)N[C@@H]1CC[C@H](CC(=O)N2CCCCC2)O[C@H]1CO	-	-	-	-	-	-
CCOc1ncccc1C(=O)OCC(=O)NCc1ccc2c(c1)OCO2	-	.	-	-	-	.
Cc1ccc(CNC(=O)Cn2cccc2C(=O)c2ccccc2)cc1	.	.	.	.	-	108.6
Cc1nc(CN2CCC(c3ccccc3)CC2)cc(=O)[nH]1	-	.	-	-	-	.
O=C(Nc1ccc(Oc2ccccc2)cc1)c1csc([C@@H]2O[C@H](CO)[C@@H](O)[C@H]2O)n1	-	-	-	-30.8	-	-
CO[C@H]1CN(C)C(=O)c2ccc(NS(=O)(=O)c3ccccc3)cc2OC[C@H](C)N(Cc2nccs2)C[C@H]1C	-	-	-	-	-	-
O=C(Nc1ccccc1)N1C[C@@H]2N[C@H](C1)[C@@H]2c1ccc(/C=C/c2ccccc2)cc1	-	-	.	-25	-	.
CN(C)C(=O)CCc1ccc2c3c([nH]c2c1)[C@]1(C)[C@@H](C(=O)N2CCOCC2)C[C@H](CC(=O)NCc2ccco2)C(=O)N1CC3	-	-	-	-	-	-
CC(C)(C)N1NC2(CCCCC2)NC1=S	-	-	43	.	-	-

Compound activity from PubChem.
